Results on 28 molecules are retold here after ChEMBL document CHEMBL2375294, “Synthesis, structure-activity relationship analysis and kinetics study of reductive derivatives of flavonoids as Helicobacter pylori urease inhibitors” (Eur J Med Chem, 2013).

The target in experiment [1] is T1, Urease subunit alpha/Urease subunit beta (Helicobacter pylori (strain ATCC 700392 / 26695) (Campylobacterpylori), UniProt P69996). Kind of experiment: Inhibition of Helicobacter pylori ATCC 43504 urease-mediated ammonia production preincubated for 1.5 hrs by indophenol method.
The target of experiment [2] is Urease subunit alpha/Urease subunit beta (Helicobacter pylori (strain ATCC 700392 / 26695) (Campylobacterpylori)) (UniProt P69996+P14916). Kind of experiment: Ratio of acetohydroxamic acid IC50 to compound IC50 for Helicobacter pylori ATCC 43504 urease.
For experiment [3], the target named is T1, Urease subunit alpha/Urease subunit beta. In words: Competitive inhibition of Helicobacter pylori ATCC 43504 urease using urea as substrate by Lineweaver-Burk/Dixon plot analysis. In a few lines:
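Crude urease from H. pylori ATCC 43504, grown 24 h at 37 °C under microaerobic conditions in Brucella broth with 10% heat-inactivated horse serum. Enzyme (10 U) was pre-incubated with inhibitor for 1.5 h at room temperature. Ammonia was read by the indophenol method while urea varied at several inhibitor levels. Ki came from a Lineweaver–Burk slope replot x-intercept or a Dixon plot intersection. Run in triplicate.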

SMILES strings stand for the structures.

T1 sequence (P69996 whole entry): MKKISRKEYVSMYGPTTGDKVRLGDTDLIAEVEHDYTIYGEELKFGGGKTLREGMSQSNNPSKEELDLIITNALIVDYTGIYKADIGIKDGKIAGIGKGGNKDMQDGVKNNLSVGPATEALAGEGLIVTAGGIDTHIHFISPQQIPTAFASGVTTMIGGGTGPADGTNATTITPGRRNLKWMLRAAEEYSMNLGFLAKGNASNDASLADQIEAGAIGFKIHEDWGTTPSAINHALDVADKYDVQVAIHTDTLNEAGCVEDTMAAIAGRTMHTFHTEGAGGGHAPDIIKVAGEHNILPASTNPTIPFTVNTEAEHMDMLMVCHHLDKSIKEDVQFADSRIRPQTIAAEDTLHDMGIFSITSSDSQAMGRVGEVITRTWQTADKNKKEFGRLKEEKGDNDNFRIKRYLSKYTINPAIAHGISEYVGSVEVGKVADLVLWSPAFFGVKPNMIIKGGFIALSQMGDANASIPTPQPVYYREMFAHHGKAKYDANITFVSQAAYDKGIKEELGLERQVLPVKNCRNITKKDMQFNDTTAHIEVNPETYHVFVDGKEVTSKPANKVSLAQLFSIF
T1 sequence (P14916 whole entry, further chain): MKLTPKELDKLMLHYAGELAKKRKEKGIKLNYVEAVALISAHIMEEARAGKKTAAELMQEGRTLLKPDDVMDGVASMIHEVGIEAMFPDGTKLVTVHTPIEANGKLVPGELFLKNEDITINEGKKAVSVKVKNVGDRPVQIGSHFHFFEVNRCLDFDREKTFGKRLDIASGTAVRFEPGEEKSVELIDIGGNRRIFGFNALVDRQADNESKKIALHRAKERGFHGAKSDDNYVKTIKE
Urease subunit alpha/Urease subunit beta (Helicobacter pylori (strain ATCC 700392 / 26695) (Campylobacterpylori)), sequence (P14916 whole entry, looked up): as the sequence (P14916 whole entry, further chain) above
Urease subunit alpha/Urease subunit beta (Helicobacter pylori (strain ATCC 700392 / 26695) (Campylobacterpylori)), sequence (P69996 whole entry, looked up): as the sequence (P69996 whole entry) above

Usually IC50 stands for the point on the concentration scale where inhibition reaches its midpoint. A higher IC50 goes with weaker potency in that assay. On to `COc1ccc(C2COc3cc(OC)ccc3C2O)cc1` (stereo not given), for which half-maximal inhibition in experiment [1] (IC50) required 3870 µM.
In the case of `COc1cc(O)c(C(=O)CCc2ccccc2)c(O)c1`, the IC50 in experiment [1] stood at 978 µM.
Same read-out and setting: to `O=C1CC(c2ccc(O)cc2)Oc2cc(O)cc(O)c21` (stereo not given) belongs 328 µM; to `O=c1cc(-c2ccccc2)oc2cc(O)c(O)c(O)c12` [BAICALEIN], 291 µM; to `COc1cc(OC)c2c(=O)cc(-c3ccccc3)oc2c1` [CHRYSIN DIMETHYL ETHER], 2180 µM.
Molecule `COc1ccc(C2COc3cc(O)ccc3C2)cc1` (stereo not given) gave a half-maximal inhibitory concentration (IC50) in experiment [1] of 358 µM.
In the case of `Oc1ccc(C2COc3cc(O)ccc3C2)cc1` (stereo not given), in experiment [1], the concentration for half-maximal inhibition (IC50) came out at 92.9 µM.
For `COc1ccc(-c2coc3cc(OC)ccc3c2=O)cc1`, the half-maximal inhibitory concentration (IC50) in experiment [1] came out at 3530 µM.
The same measure, in the same setting: the same measure for `COc1ccc(C(C)C(=O)c2ccc(OC)cc2O)cc1` (stereo not given): 2180 µM; for `COc1ccc(C2COc3cc(OC)ccc3C2)cc1` (stereo not given): 1780 µM.
In general, Ki refers to a measure of affinity in units of concentration, obtained from inhibition or displacement. A lower Ki goes with tighter binding. As for `Oc1ccc(C2=COc3c(ccc(O)c3O)C2)cc1`, half-maximal inhibition in experiment [1] (IC50) was put at 0.85 µM. For the same molecule, the Ratio IC50 in experiment [2] is 20. For the same molecule, affinity in experiment [3] was put at a Ki of 0.641 µM.
In experiment [1], `O=c1c(O)c(-c2ccc(O)c(O)c2)oc2cc(O)cc(O)c12` [QUERCETIN] had an IC50 of 11 µM.
In turn, `COc1ccc(-c2coc3cc(O)ccc3c2=O)cc1` [FORMONONETIN] registered an IC50 in experiment [1] of 2000 µM.
For the molecule `COc1ccc(C2=CCc3c(OC)c(OC)c(OC)c(OC)c3O2)cc1`, in experiment [1], the IC50 stood at 3790 µM.
The same measure, in the same setting: to `O=c1cc(-c2ccccc2)oc2cc(O)cc(O)c12` [CHRYSIN] belongs 302 µM; to `COc1ccc(C2CC(O)c3c(OC)c(OC)c(OC)c(OC)c3O2)cc1` (stereo not given), 4850 µM; to `Oc1cc(O)c2c(c1)OC(c1ccccc1)C=C2` (stereo not given), 33.2 µM.
Take `COc1cc(O)c(C(=O)CCc2ccccc2)c(OC)c1`: the IC50 in experiment [1] worked out at 1670 µM.
Still for that read-out and setting: to `Oc1cc(O)c2c(c1)OC(c1ccc(O)c(O)c1)C=C2` (stereo not given) belongs 4.42 µM; to `COc1ccc(C2=COc3cc(O)ccc3C2)cc1`, 86.2 µM.
As for `O=c1cc(-c2ccc(O)cc2)oc2cc(O)cc(O)c12` [APIGENIN], the IC50 in experiment [1] is 138 µM.
Molecule `O=c1c(-c2ccc(O)cc2)coc2cc(O)ccc12` [DAIDZEIN] gave an IC50 in experiment [1] of 556 µM.
Same read-out and setting: to `COc1ccc(C(C)C(=O)c2ccc(O)cc2O)cc1` (stereo not given) belongs 1050 µM.
Same read-out and setting: the same measure for `O=c1cc(-c2ccc(O)c(O)c2)oc2cc(O)cc(O)c12` [LUTEOLIN]: 35.4 µM; for `Oc1cc2c(c(O)c1O)C=CC(c1ccccc1)O2` (stereo not given): 22.1 µM; for `COc1ccc(-c2cc(=O)c3c(OC)c(OC)c(OC)c(OC)c3o2)cc1` [TANGERETIN]: 4630 µM.
`COc1cc(O)c(C(=O)/C=C/c2ccccc2)c(OC)c1` [FLAVOKAWAIN B] had an IC50 in experiment [1] of 1220 µM.
For `COc1ccc(C2C=Cc3c(OC)c(OC)c(OC)c(OC)c3O2)cc1` (stereo not given), it took 4170 µM to reach half-maximal inhibition in experiment [1] (IC50).
